Data: ChEMBL document CHEMBL4673249, “Anticancer Effects of Honokiol via Mitochondrial Dysfunction Are Strongly Enhanced by the Mitochondria-Targeting Carrier Berberine” (J Med Chem, 2020)
The source made the active and inactive calls. The calls are words filed in the database; no cut-off is given here.

Tests used:
[1] = Ratio of HN drug uptake to test compound drug uptake in human HepG2 cells at 5 uM after 12 hrs by HPLC analysis; assay type: ADME, cell-based; details: hepg2, 12 h
In short: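 HepG2 cells treated with 5 μM compound or honokiol for 12 h. Mitochondria isolated with a kit by centrifugation at 600g then 11000g, 4 °C, 10 min each. Whole-cell and mitochondrial drug measured by HPLC on a C18 column, methanol-0.1% acetic acid (80:20), at 265 nm (derivative) and 210 nm (honokiol). Run thrice.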

[2] = test system: HepG2; assay: Induction of morphological changes in human HepG2 cells assessed as accumulation of vacuoles at 3 uM after 24 hrs in presence of CQ by microscopic method; assay type: functional, cell-based
In short: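 HepG2 cells given 3 μM compound for 24 h with chloroquine (10 μM) or 3-methyladenine (1 mM). Vacuolization and viability examined, viability by MTT.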

[3] = test system: HepG2; assay: Induction of mitochondrial dysfunction in human HepG2 cells assessed as […] at 1 to 4 uM after 24 hrs by JC-1 staining based flow cytometric analysis; assay type: functional, cell-based; details: dose 1-4 µM
[4] = test system: HepG2; assay: Induction of apoptosis in human HepG2 cells assessed as increase in cleaved-caspase 3 protein expression at 1 to 4 uM after 24 hrs by Western blot analysis; assay type: functional, cell-based; details: dose 1-4 µM
In short: (§1)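 HepG2 cells lysed in RIPA on ice for 20 min; protein measured by BCA. Lysates run on 10% SDS-PAGE and transferred to PVDF. Membranes blocked in 5% nonfat milk/TBST for 2 h, incubated with primary antibodies overnight at 4 °C, then HRP secondary antibody; bands detected by ECL.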

[5] = test system: HepG2; assay: Induction of cell death in human HepG2 cells at 3 uM after 24 hrs in presence of CQ by MTT assay; assay type: functional, cell-based
In short: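 HepG2 cells given 3 μM for 24 h together with CQ (10 μM) or 3-MA (1 mM). Viability measured by MTT with absorbance read at 570 nm.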

[6] = test system: HT-29; assay: Antiproliferative activity against human HT29 cells assessed as reduction in cell viability after 48 hrs by MTT assay; assay type: functional, cell-based; details: HT-29, 48 h
In short: (§2)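 Cell lines grown at 37 °C in 5% CO2: A2780, A549, HL7702 and PC3 in RPMI 1640; HT29 in McCoy's 5A; HepG2 and PANC-1 in DMEM; all media with 10% FBS and penicillin/streptomycin. Cells seeded and left overnight, then exposed to compound for 48 h. MTT (5 mg/mL solution) added for 4 h at 37 °C, formazan dissolved in DMSO, absorbance read at 570 nm. IC50 taken from viability; run in triplicate.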

[7] = test system: HepG2; assay: Induction of apoptosis in human HepG2 cells assessed as increase in cleaved-caspase 9 protein expression at 1 to 4 uM after 24 hrs by Western blot analysis; assay type: functional, cell-based; details: dose 1-4 µM; in short: as §1
[8] = test system: L02; assay: Antiproliferative activity against human L02 cells assessed as reduction in cell viability after 48 hrs by MTT assay; assay type: cell-based; details: L02, 48 h; in short: as §2
[9] = test system: A549; assay: Induction of morphological changes in human A549 cells assessed as accumulation of cytoplasmic vacuoles at 4 uM after 24 hrs by optical microscopic method; assay type: functional, cell-based
[10] = Selectivity ratio of IC50 for antiproliferative activity against human L02 cells to IC50 for antiproliferative activity human HepG2 cells; assay type: toxicity, cell-based; details: L02 cells and HepG2 cells, read-out: Ratio IC50
In short: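 MTT assay after 48 h drug exposure. Cells seeded overnight, MTT (5 mg/mL stock) added for 4 h at 37 °C, formazan dissolved in DMSO, absorbance read at 570 nm. IC50 taken from viability, repeated in triplicate, and the IC50 ratio calculated.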

[11] = test system: HepG2; assay: Induction of apoptosis in human HepG2 cells assessed as accumulation of AIF in cytoplasm at 4 uM after 24 hrs by immunofluorescence assay; assay type: functional, cell-based
In short: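 HepG2 cells in glass-bottom dishes given 4 μM for 24 h. Fixed in methanol:acetone (1:1) for 10 min, blocked with 5% BSA for 1 h at room temperature. Anti-AIF antibody applied overnight at 4 °C, then Alexa Fluor 594 secondary; nuclei stained with DAPI. Imaged by confocal microscopy.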

[12] = test system: PANC-1; assay: Induction of morphological changes in human PANC-1 cells assessed as accumulation of cytoplasmic vacuoles at 4 uM after 24 hrs by optical microscopic method; assay type: functional, cell-based
In short: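 Cells grown at 37 °C, 5% CO2 in media with 10% FBS and penicillin/streptomycin, then treated with compound. Cytoplasmic vacuoles judged by optical microscopy. Time course at 4 μM, or 10 h exposure across increasing concentrations.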

[13] = test system: A549; assay: Antiproliferative activity against human A549 cells assessed as reduction in cell viability after 48 hrs by MTT assay; assay type: functional, cell-based; details: A549, 48 h; in short: as §2
[14] = Drug uptake in human HepG2 cells mitochondria at 5 uM after 12 hrs by HPLC analysis; assay type: ADME; details: hepg2, 12 h
In short: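 HepG2 cells given 5 μM for 12 h, then homogenized in mitochondrial extraction reagent. Spun at 600 g, 4 °C, 10 min; supernatant spun again at 11000 g, 4 °C, 10 min, and the pellet taken as mitochondria. Drug content by HPLC on a C18 column with methanol–0.1% acetic acid (80:20), detection at 265 nm. Run thrice.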

[15] = test system: HepG2; assay: Induction of apoptosis in human HepG2 cells assessed as viable cells at 2 uM after 24 hrs by annexin V/propidium iodide staining based flow cytometric analysis (reference value: 95.3%); assay type: functional; details: read-out: Activity

In the case of `C=CCc1ccc(O)c(-c2ccc(OCCCCCc3c4[n+](cc5c(OC)c(OC)ccc35)CCc3cc5c(cc3-4)OCO5)c(CC=C)c2)c1.[I-]`, the Ratio [1] is reported as 2.5, the Activity [2] is reported as “Active” and the Activity [3] is reported as “Active”. For the same molecule, the Activity [4] was “Active”, the Activity [5] was “Active” and the IC50 [6] was greater than 5 µM. The Activity [7] was “Active”, the IC50 [8] was 4.61 µM and the Activity [9] was “Active”. For the same molecule, the selectivity ratio [10] was 2.8, the Activity [11] was “Active” and the Activity [12] was “Active”. The IC50 [13] was 3 µM, the Drug uptake [14] was 66.3 µM and the viability at 2 µM [15] was 93.3%.
